Sampled rows, rich in hits. Any-hit rate of the full collection: about 11%.
mHtt clearance = clearance of mutant huntingtin inclusions, primary screen, imaging, HeLa Exon1htt(103Q)mCFP, confocal imaging; aggregate imaging; zero = plate's median compound well; inhibition, % at 1.5 µM; hit rate 0.42% among 47,000;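 active means inhibition of aggregate fluorescence above about 70%, also judged a hit by eye on the cell image, limit read from the data, passing the limit was not always enough; inconclusive means no rule stated for this call; inactive means not judged a hit on image review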;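 further: cells exposed to compound for three days before fixation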
M1 antag = antagonists of rat M1 muscarinic receptor; Muscarinic acetylcholine receptor M1 (Rattus norvegicus), P08482; CHO-M1 cells, Fluo-4 calcium, ACh EC80 antagonist mode; stronger effect = lower value; B-score at 10 µM; hit rate 3.4% among 64,000; AID 628, 2007;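 active means calcium fluorescence response, raw or row-and-column corrected B-score, differing from the plate sample mean either way at a set confidence level, mostly lower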
D1 mod = D1 CRE-luciferase signal change, two-sided – cell-based, HEK293 D1, dopamine EC30, D1 allosteric modulator project, primary screen; D(1A) dopamine receptor (Homo sapiens), P21728; dopamine EC30 potentiation; actives deviate in either direction; B-score at 10 µM; hit rate 5.9% among 58,000; AID 641, 2007;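 active means luminescence count or its row- and column-corrected plate score outside the 99.7% band of the plate's sample wells, on either side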
Target sequence (P21728 whole entry, looked up): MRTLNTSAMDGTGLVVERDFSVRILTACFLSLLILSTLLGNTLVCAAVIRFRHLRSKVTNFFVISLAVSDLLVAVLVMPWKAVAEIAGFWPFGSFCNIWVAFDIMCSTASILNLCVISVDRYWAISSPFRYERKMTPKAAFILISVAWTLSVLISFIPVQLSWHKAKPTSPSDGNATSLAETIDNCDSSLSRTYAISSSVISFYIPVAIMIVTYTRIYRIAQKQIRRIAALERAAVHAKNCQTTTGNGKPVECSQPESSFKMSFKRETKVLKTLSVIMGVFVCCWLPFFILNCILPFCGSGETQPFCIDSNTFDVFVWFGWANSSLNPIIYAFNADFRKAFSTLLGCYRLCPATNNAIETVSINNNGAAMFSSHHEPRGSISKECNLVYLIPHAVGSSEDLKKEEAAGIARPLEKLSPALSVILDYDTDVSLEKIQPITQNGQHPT
RORa activator = activators of orphan receptor RORA, primary screen, cell-based, luminescence | CHO-K1 Gal4-RORA LBD luciferase reporter; percent increase over mock-subtracted basal signal | activation, % at 10 µM | hit rate 1.5% among 65,000 | AID 560, 2006;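 active means activation above the mean of all tested compounds plus 3 SD, cut at about 49% in these data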;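 further: 0% = DMSO-treated RORA cells and 100% = added signal equal to DMSO minus mock-transfected cells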
M1 agonist = M1 muscarinic receptor agonists, primary screen, CHO-M1 cells, Fluo-4 calcium, agonist mode; Muscarinic acetylcholine receptor M1; Fluo-4 calcium fluorescence; stronger effect = higher value; B-score at 10 µM; hit rate 3% among 64,000; AID 626, 2007;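 active means fluorescence rise, raw or as B-score row- and column-corrected plate score, outside the 99.7% band of its plate's samples, either direction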
SF1 activator = activators of human SF-1, primary screen, cell-based, CHO-K1, Gal4-SF-1 LBD, luciferase luminescence; CHO-K1 Gal4-SF-1 LBD luciferase reporter; % increase over DMSO SF-1-specific signal; activation, % at 10 µM; hit rate 1.9% among 65,000; AID 522, 2006;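 active means activation above the mean activation of all tested compounds plus 3 SD, cut at about 50% in these data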
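Assay system: CHO-K1 cells co-transfected with Gal4 DBD–human SF-1 LBD, 5xGal4 luciferase reporter / Input: 4,000 cells per well / Incubation: 20 h compound exposure at 37 °C after 1 h cell settling / Detection: SteadyLite luciferase luminescence / Control set: DMSO negative control and −SF1 background wells / Replication: one test per compound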
M1 ag confirm = rat M1 muscarinic receptor agonists, confirmation, CHO-M1 cells, Fluo-4 calcium, duplicate retest | fluorescence change (max-min) at 10 µM | shares compounds with M1 agonist | Fluo-4 calcium fluorescence, agonist mode; actives lie on both sides | hit rate 19% among 1,700;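 active means fluorescence change differs from the solvent-only DMSO control mean at a set confidence level in both duplicate runs; inconclusive means differs from solvent-only control mean in just one of two runs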;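 further: an EC20 dose of acetylcholine follows compound addition during the same imaging run; raw fluorescence intensity difference in instrument units with no normalization to controls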
M4 ag counter = agonist activity at rat M4 receptor, confirmation, counter-screen for M1 allosteric modulator project, cell-based, agonist mode; hit rate 9% among 1,700; AID 1741, 2009; shares compounds with M1 agonist; fluorescence change (max-min) at 10 µM; CHO M4/Gqi5 cells, Fluo-4 calcium fluorescence; actives lie on both sides;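 active means fluorescence change differing from the plate's solvent-only control wells at 99.7% confidence in both duplicates, whether higher or lower; inconclusive means differs from solvent controls in only one of two duplicates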
* hit, by the source's call; u = inconclusive; x = no result given.

SMILES | mHtt clearance | M1 antag | D1 mod | RORa activator | M1 agonist | SF1 activator | M1 ag confirm | M4 ag counter
COc1ccc(C2/C(=C(\O)c3cc(C)ccc3C)C(=O)C(=O)N2CCN(C)C)cc1OC (configuration not stated) | x | x | -0.082 | -16 | x | -2 | x | x
N#CC(C(=O)NC1CCCCC1)c1nc2ccccc2nc1N1CCN(c2ccc(F)cc2)CC1 (configuration not stated) | x | -0.91 | -0.22 | -6 | 14* | -2 | 241* | u
CCCCNC(=O)CSc1nc2ccccc2c(=O)n1C1CCCC1 | 11 | 0.6 | 1.1 | -19 | -0.98 | -4 | x | x
COc1ccc(-c2nnn(CC(=O)N(Cc3cccs3)C(C)C(=O)NC3CCCC3)n2)cc1OC (configuration not stated) | x | -1.5 | 4* | -23 | -0.31 | 1 | x | x
CCOc1cc(-c2ccc(N)c(OCC)c2)ccc1N | 60 | 0.077 | -0.36 | -10 | 36* | -9 | 249* | 211*
CCn1nc(-c2ccccc2)c2nc3ccccc3nc21 | 3 | -0.93 | 2.2 | -14 | 24* | -16 | 24 | 11
COc1cccc(NC=C2C(=O)OC3(CCCCC3)OC2=O)c1 | x | -0.46 | -0.15 | -6 | 2.7* | 17 | -11 | -44
CC1=C(C(=O)NCc2ccccc2)C(c2cccs2)n2ncnc2N1 (configuration not stated) | 9 | 0.05 | 0.014 | 1 | 0.38 | 1 | x | x
CCn1c(=O)cc(OCC(=O)NCCCN2CC(C)CC(C)C2)c2ccccc21 (configuration not stated) | 14 | -0.73 | -0.27 | -13 | 2.2* | -9 | u | u
CC1(C)NC(=O)N(CCOCCSc2ccccc2)C1=O | x | 0.7 | 0.08 | -12 | -0.075 | 11 | x | x
CN1C=CC(=C2C(=O)c3ccccc3C2=O)C=C1 | 0 | 2.6* | -3.1 | 52* | 33* | 16 | -30 | u
CC(C)(C)NS(=O)(=O)c1ccc(NS(C)(=O)=O)cc1 | 32 | x | x | x | x | x | x | x
O=c1cc(CNC2CCCCC2)c2ccccc2[nH]1 | 29 | -0.2 | -0.2 | -19 | -3* | 9 | u | -48
Cn1c(CCNC(=O)c2ccco2)nc2cc(NS(=O)(=O)c3ccccc3)ccc21 | x | -0.15 | -0.78 | -25 | 32* | 5 | u | -68
CCN(CC)C(=O)C1CCN(Cc2ccc(Br)cc2)CC1 | x | -0.47 | 0.091 | 12 | -0.21 | 42 | x | x
C=CCn1c2ccccc2c2nnc(SCCCn3c(=O)[nH]c4ccccc43)nc21 | x | -6.6* | 2.3 | 3 | 5.3* | -6 | -3.7 | -18
CCOC(=O)C1CCCN(C(=O)Cn2cccc2C(=O)c2ccccc2)C1 (configuration not stated) | 25 | 0.45 | -0.07 | -28 | -2.6* | -20 | u | -36
CCCCN(CCCC)Cc1cc2ccccc2c2c1COC2 | -20 | x | x | x | x | x | x | x
CC(=O)N1CCN(C2=Nc3cccc4cccc2c34)CC1 | x | -0.69 | x | 13 | 9.5* | 16 | 101* | 92*

Screening data: PubChem, several laboratories
